Measurements taken from ChEMBL document CHEMBL4190346, “Structure-based design, synthesis, and biological evaluation of withaferin A-analogues as potent apoptotic inducers” (Eur J Med Chem, 2017).
Active and inactive are the calls of the source. The calls are words filed in the database; no cut-off is given here.

What was measured:
A549 [1] = assay: Cytotoxicity against human A549 cells assessed as reduction in cell viability using compound addition to cell culture cells in lag phase of growth and incubated for 48 hrs by MTT assay; type: functional, cell-based; conditions: Homo sapiens, A549, 48 h; read-out: IC50
Vero [2] = assay: Cytotoxicity against African green monkey Vero cells assessed as reduction in cell viability using compound addition to cell culture cells in lag phase of growth and incubated for 48 hrs by MTT assay; type: cell-based, Chlorocebus sabaeus; conditions: Chlorocebus sabaeus, Vero, 48 h; read-out: IC50
Vero [3] = assay: Cytotoxicity against African green monkey Vero cells assessed as reduction in cell viability using compound addition to cell culture cells in log phase of growth and incubated for 48 hrs by MTT assay; type: cell-based, Chlorocebus sabaeus; conditions: Chlorocebus sabaeus, Vero, 48 h; read-out: IC50
MCF7 (Homo sapiens) [4] = assay: Ratio of IC50 for cytotoxicity against human MCF7 cells incubated for 48 hrs to IC50 for cytotoxicity against human MCF7 cells incubated for 72 hrs
HeLa [5] = assay: Cytotoxicity against human HeLa cells assessed as reduction in cell viability using compound addition to cell culture cells in log phase of growth and incubated for 48 hrs by MTT assay; type: functional, cell-based; conditions: Homo sapiens, HeLa, 48 h; read-out: IC50
A549 [6] = assay: Cytotoxicity against human A549 cells assessed as reduction in cell viability using compound addition to cell culture cells in log phase of growth and incubated for 48 hrs by MTT assay; type: functional, cell-based; conditions: Homo sapiens, A549, 48 h; read-out: IC50
MCF7 [7] = assay: Cytotoxicity against human MCF7 cells assessed as reduction in cell viability using compound addition to cell culture cells in lag phase of growth and incubated for 48 hrs by MTT assay; type: functional, cell-based; conditions: Homo sapiens, MCF7, 48 h; read-out: IC50
MCF7 (Homo sapiens) [8] = assay: Ratio of IC50 for cytotoxicity against human MCF7 cells incubated for 48 hrs to IC50 for cytotoxicity against human MCF7 cells incubated for 72 hrs; remark: listed apart in the source
MCF7 [9] = assay: Ratio of IC50 for cytotoxicity against human MCF7 cells incubated for 48 hrs to IC50 for cytotoxicity against human MCF7 cells incubated for 72 hrs; type: functional
MCF7 [10] = assay: Cytotoxicity against human MCF7 cells assessed as reduction in cell viability using compound addition to cell culture cells in log phase of growth and incubated for 48 hrs by MTT assay; type: functional, cell-based; conditions: Homo sapiens, MCF7, 48 h; read-out: IC50
HeLa [11] = assay: Cytotoxicity against human HeLa cells assessed as reduction in cell viability using compound addition to cell culture cells in lag phase of growth and incubated for 48 hrs by MTT assay; type: functional, cell-based; conditions: Homo sapiens, HeLa, 48 h; read-out: IC50
HeLa [12] = assay: Induction of apoptosis in human HeLa cells assessed as increase in caspase-3 activity by measuring pNA release level at 16 uM incubated for 4 hrs using c-DEVD-pNA substrate by colorimetric assay; type: functional
Outline: (§1)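 HeLa cells in DMEM with 10% FBS were exposed for 4 h (fixed 24 or 32 level for 8 h). Staurosporine for 4 h served as the positive control. Cells were lysed at 4 °C for 10 min and centrifuged, and supernatant protein was measured by Bradford. Caspase-3 activity was read colorimetrically as nmol pNA/min/mL, with treated/untreated OD ratios. Values are means ± SD of three independent experiments in triplicate.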

HeLa [13] = assay: Induction of apoptosis in human HeLa cells assessed as increase in caspase-3 activity by measuring pNA release level at 8 uM incubated for 4 hrs using c-DEVD-pNA substrate by colorimetric assay; type: functional; outline: as §1
HeLa [14] = assay: Induction of apoptosis in human HeLa cells assessed as increase in caspase-3 activity by measuring pNA release level at 12 uM incubated for 4 hrs using c-DEVD-pNA substrate by colorimetric assay; type: functional; outline: as §1
HeLa [15] = assay: Induction of apoptosis in human HeLa cells assessed as […] by measuring pNA release level at 32 uM incubated for 8 hrs using c-DEVD-pNA substrate by colorimetric assay; type: functional, cell-based; outline: as §1
HeLa [16] = assay: Induction of apoptosis in human HeLa cells assessed as increase in caspase-3 activity by measuring pNA release level at 32 uM incubated for 4 hrs using c-DEVD-pNA substrate by colorimetric assay; type: functional; outline: as §1
HeLa [17] = assay: Induction of apoptosis in human HeLa cells assessed as increase in caspase-3 activity by measuring pNA release level at 24 uM incubated for 4 hrs using c-DEVD-pNA substrate by colorimetric assay; type: functional; outline: as §1

## CC1=C(CO)C(=O)O[C@@H]([C@@H](C)[C@H]2CC[C@H]3[C@@H]4C[C@H]5O[C@]56[C@@H](O)[C@@H](N(Cc5ccccc5)Cc5ccccc5)CC(=O)[C@]6(C)[C@H]4CC[C@]23C)C1
A549 [1]
  IC50: 40 µM
Vero [2]
  IC50: 32.9 µM
Vero [3]
  IC50: 15.6 µM
MCF7 (Homo sapiens) [4]
  Ratio IC50: >3
HeLa [5]
  IC50: > 40 µM
A549 [6]
  IC50: > 40 µM
MCF7 [7]
  IC50: 15.4 µM
MCF7 (Homo sapiens) [8]
  Ratio IC50: >3
MCF7 [9]
  Ratio IC50: >3
MCF7 [10]
  IC50: 18.5 µM
HeLa [11]
  IC50: 22.2 µM

## CCCC(=O)OCC1=C(C)C[C@H]([C@@H](C)[C@H]2CC[C@H]3[C@@H]4C[C@H]5O[C@]56[C@@H](O)C=CC(=O)[C@]6(C)[C@H]4CC[C@]23C)OC1=O
A549 [1]
  IC50: 2.6 µM
Vero [2]
  IC50: 0.7 µM
Vero [3]
  IC50: 0.5 µM
HeLa [5]
  IC50: 1.2 µM
HeLa [12]
  Activity: 1.22 nmol/min/mL
HeLa [13]
  Activity: 0.54 nmol/min/mL
A549 [6]
  IC50: 2.2 µM
HeLa [14]
  Activity: 0.72 nmol/min/mL
HeLa [15]
  Activity: Active
MCF7 [7]
  IC50: 2.4 µM
HeLa [16]
  Activity: 1.33 nmol/min/mL
MCF7 [10]
  IC50: 1 µM
HeLa [17]
  Activity: 1.24 nmol/min/mL
HeLa [11]
  IC50: 1.9 µM

## CCC(=O)OCC1=C(C)C[C@H]([C@@H](C)[C@H]2CC[C@H]3[C@@H]4C[C@H]5O[C@]56[C@@H](OC(=O)CC)C=CC(=O)[C@]6(C)[C@H]4CC[C@]23C)OC1=O
A549 [1]
  IC50: 2.6 µM
Vero [2]
  IC50: 1.5 µM
Vero [3]
  IC50: 0.8 µM
HeLa [5]
  IC50: 1.1 µM
HeLa [12]
  Activity: 2.3 nmol/min/mL
HeLa [13]
  Activity: 0.58 nmol/min/mL
A549 [6]
  IC50: 4.1 µM
HeLa [14]
  Activity: 1.1 nmol/min/mL
HeLa [15]
  Activity: Active
MCF7 [7]
  IC50: 2.4 µM
HeLa [16]
  Activity: 1.7 nmol/min/mL
MCF7 [10]
  IC50: 1.1 µM
HeLa [17]
  Activity: 1.6 nmol/min/mL
HeLa [11]
  IC50: 2.1 µM

## CC1=C(C=O)C(=O)O[C@@H]([C@@H](C)[C@H]2CC[C@H]3[C@@H]4C[C@H]5O[C@]56[C@@H](O)C=CC(=O)[C@]6(C)[C@H]4CC[C@]23C)C1
A549 [1]
  IC50: 15.7 µM
Vero [2]
  IC50: 4.4 µM
Vero [3]
  IC50: 3.6 µM
MCF7 (Homo sapiens) [4]
  Ratio IC50: >3
HeLa [5]
  IC50: 10.9 µM
A549 [6]
  IC50: 13.5 µM
MCF7 [7]
  IC50: 3.7 µM
MCF7 (Homo sapiens) [8]
  Ratio IC50: >3
MCF7 [9]
  Ratio IC50: >3
MCF7 [10]
  IC50: 2.1 µM
HeLa [11]
  IC50: 6.5 µM

## CNc1ccccc1C(=O)OCC1=C(C)C[C@H]([C@@H](C)[C@H]2CC[C@H]3[C@@H]4C[C@H]5O[C@]56[C@@H](O)C=CC(=O)[C@]6(C)[C@H]4CC[C@]23C)OC1=O
A549 [1]
  IC50: 3.7 µM
Vero [2]
  IC50: 1.2 µM
Vero [3]
  IC50: 1.6 µM
MCF7 (Homo sapiens) [4]
  Ratio IC50: >3
HeLa [5]
  IC50: 4.2 µM
A549 [6]
  IC50: 4.7 µM
MCF7 [7]
  IC50: 1.6 µM
MCF7 (Homo sapiens) [8]
  Ratio IC50: >3
MCF7 [9]
  Ratio IC50: >3
MCF7 [10]
  IC50: 1 µM
HeLa [11]
  IC50: 1.6 µM

## CC1=C(COC(=O)c2ccoc2)C(=O)O[C@@H]([C@@H](C)[C@H]2CC[C@H]3[C@@H]4C[C@H]5O[C@]56[C@@H](OC(=O)c5ccoc5)C=CC(=O)[C@]6(C)[C@H]4CC[C@]23C)C1
A549 [1]
  IC50: 3.6 µM
Vero [2]
  IC50: 0.9 µM
Vero [3]
  IC50: 0.9 µM
MCF7 (Homo sapiens) [4]
  Ratio IC50: >3
HeLa [5]
  IC50: 3.8 µM
A549 [6]
  IC50: 3.8 µM
MCF7 [7]
  IC50: 1.5 µM
MCF7 (Homo sapiens) [8]
  Ratio IC50: >3
MCF7 [9]
  Ratio IC50: >3
MCF7 [10]
  IC50: 1.7 µM
HeLa [11]
  IC50: 2.9 µM

## CC1=C(CO)C(=O)O[C@@H]([C@@H](C)[C@H]2CC[C@H]3[C@@H]4C[C@@H](O)[C@]5(C=O)C=CC(=O)[C@]5(C)[C@H]4CC[C@]23C)C1
Vero [3]
  IC50: > 40 µM
MCF7 (Homo sapiens) [4]
  Ratio IC50: >3
HeLa [5]
  IC50: > 40 µM
A549 [6]
  IC50: > 40 µM
MCF7 (Homo sapiens) [8]
  Ratio IC50: >3
MCF7 [9]
  Ratio IC50: >3
MCF7 [10]
  IC50: > 40 µM

## CCCCCCCC(=O)OCC1=C(C)C[C@H]([C@@H](C)[C@H]2CC[C@H]3[C@@H]4C[C@H]5O[C@]56[C@@H](OC(=O)CCCCCCC)C=CC(=O)[C@]6(C)[C@H]4CC[C@]23C)OC1=O
A549 [1]
  IC50: > 40 µM
Vero [2]
  IC50: 3.3 µM
Vero [3]
  IC50: 18.3 µM
MCF7 (Homo sapiens) [4]
  Ratio IC50: >3
HeLa [5]
  IC50: > 40 µM
A549 [6]
  IC50: > 40 µM
MCF7 [7]
  IC50: 23.8 µM
MCF7 (Homo sapiens) [8]
  Ratio IC50: >3
MCF7 [9]
  Ratio IC50: >3
MCF7 [10]
  IC50: 33.5 µM
HeLa [11]
  IC50: 33.8 µM

## CC1=C(COC(=O)c2cccc3ccccc23)C(=O)O[C@@H]([C@@H](C)[C@H]2CC[C@H]3[C@@H]4C[C@H]5O[C@]56[C@@H](O)C=CC(=O)[C@]6(C)[C@H]4CC[C@]23C)C1
A549 [1]
  IC50: 6.4 µM
Vero [2]
  IC50: 0.4 µM
Vero [3]
  IC50: 0.6 µM
MCF7 (Homo sapiens) [4]
  Ratio IC50: >3
HeLa [5]
  IC50: 3.5 µM
A549 [6]
  IC50: 13.7 µM
MCF7 [7]
  IC50: 0.9 µM
MCF7 (Homo sapiens) [8]
  Ratio IC50: >3
MCF7 [9]
  Ratio IC50: >3
MCF7 [10]
  IC50: 2.2 µM
HeLa [11]
  IC50: 2 µM

## CC1=C(COC(=O)CBr)C(=O)O[C@@H]([C@@H](C)[C@H]2CC[C@H]3[C@@H]4C[C@H]5O[C@]56[C@@H](O)C=CC(=O)[C@]6(C)[C@H]4CC[C@]23C)C1
A549 [1]
  IC50: 3.9 µM
Vero [2]
  IC50: 1.1 µM
Vero [3]
  IC50: 1.6 µM
MCF7 (Homo sapiens) [4]
  Ratio IC50: >3
HeLa [5]
  IC50: 4.9 µM
A549 [6]
  IC50: 4.8 µM
MCF7 [7]
  IC50: 1.2 µM
MCF7 (Homo sapiens) [8]
  Ratio IC50: >3
MCF7 [9]
  Ratio IC50: >3
MCF7 [10]
  IC50: 0.9 µM
HeLa [11]
  IC50: 2.1 µM

## CC1=C(CO)C(=O)O[C@@H]([C@@H](C)[C@H]2CC[C@H]3[C@@H]4C[C@H]5O[C@]56[C@@H](O)C=C[C@@H](O)[C@]6(C)[C@H]4CC[C@]23C)C1
A549 [1]
  IC50: > 40 µM
Vero [2]
  IC50: 7.1 µM
Vero [3]
  IC50: 6 µM
MCF7 (Homo sapiens) [4]
  Ratio IC50: >3
HeLa [5]
  IC50: 17.5 µM
A549 [6]
  IC50: 17.3 µM
MCF7 [7]
  IC50: 16.8 µM
MCF7 (Homo sapiens) [8]
  Ratio IC50: >3
MCF7 [9]
  Ratio IC50: >3
MCF7 [10]
  IC50: 7.5 µM
HeLa [11]
  IC50: 15.8 µM

## CC1=C(CO[Si](C)(C)C(C)(C)C)C(=O)O[C@@H]([C@@H](C)[C@H]2CC[C@H]3[C@@H]4C[C@H](O)[C@]5(O)[C@@H](O)C=CC(=O)[C@]5(C)[C@H]4CC[C@]23C)C1
A549 [1]
  IC50: 14.2 µM
Vero [2]
  IC50: 7.9 µM
Vero [3]
  IC50: 7.6 µM
HeLa [5]
  IC50: 12 µM
A549 [6]
  IC50: 10 µM
MCF7 [7]
  IC50: 7.5 µM
MCF7 [10]
  IC50: 5.6 µM
HeLa [11]
  IC50: 14.8 µM
